Among the data in ChEMBL document CHEMBL1137383, “New efficient substrates for semicarbazide-sensitive amine oxidase/VAP-1 enzyme: analysis by SARs and computational docking” (J Med Chem, 2006) are Km values, retold here.

Substrate in data set [1]: Cc1ccc(CN)cc1F
Nature of the data set: (§1) Binding affinity to mouse SSAO. The essentials:
(§2)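 Mouse adipose membranes (1 µg protein/assay) assayed by Amplex Red/HRP H2O2 fluorimetry, 0.2 mol/L phosphate pH 7.4, 37 °C, 50 min, semicarbazide-insensitive signal subtracted. Km and Vmax by nonlinear Michaelis-Menten fitting; means of four independent measurements.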

Substrate in data set [2]: NCc1cccc(CNC(=O)CI)c1
The data set is described as §1. The method, boiled down: as §2

Substrate in data set [3]: NCCCc1ccccc1
The data set is described as §1. The essentials:
as §2

Substrate in data set [4]: NCc1cccc(CNC(=O)c2ccccc2)c1
Described as §1. The method, boiled down: as §2

Substrate in data set [5]: NCCc1ccccc1
The data set is described as §1. The essentials: as §2

Substrate in data set [6]: NCCc1ccc(F)cc1
The data set is described as §1. The essentials:
as §2

Substrate in data set [7]: NCc1ccccc1
The data set is described as §1. The method, boiled down:
as §2

Substrate in data set [8]: NCCCCc1ccccc1
The data set is described as §1. The essentials: as §2

Substrate in data set [9]: NCc1ccc(F)cc1
The data set is described as §1. The essentials: as §2

Substrate in data set [10]: C=CCOC(=O)NCc1cccc(CN)c1
The data set is described as §1. The essentials: as §2

Substrate in data set [11]: Cc1ccc(CN)cc1F
The experiment in a line: (§3) Binding affinity to human SSAO. The essentials: (§4)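 Recombinant human VAP-1 (0.1 µg protein/assay), Amplex Red/HRP H2O2 fluorimetry in 0.2 mol/L phosphate pH 7.4, 37 °C, 50 min; semicarbazide-insensitive H2O2 subtracted. Km and Vmax from nonlinear Michaelis-Menten fit across substrate concentrations; means of four independent measurements.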

Substrate in data set [12]: NCc1cccc(CNC(=O)CI)c1
Described as §3. The method, boiled down: as §4

Substrate in data set [13]: NCCCc1ccccc1
Described as §3. The method, boiled down: as §4

Substrate in data set [14]: NCc1cccc(CNC(=O)c2ccccc2)c1
The data set is described as §3. The method, boiled down:
as §4

Substrate in data set [15]: NCCc1ccccc1
The data set is described as §3. The method, boiled down:
as §4

Substrate in data set [16]: NCCc1ccc(F)cc1
The data set is described as §3. The method, boiled down:
as §4

Substrate in data set [17]: NCc1ccccc1
Described as §3. The essentials: as §4

Substrate in data set [18]: NCCCCc1ccccc1
The data set is described as §3. The essentials: as §4

Substrate in data set [19]: NCc1ccc(F)cc1
Described as §3. The method, boiled down:
as §4

Substrate in data set [20]: C=CCOC(=O)NCc1cccc(CN)c1
The data set is described as §3. The method, boiled down: as §4

B1: Amine oxidase [copper-containing] 3 (Mus musculus), O70423 (protein)
chain: MTQKTTLVLLALAVITIFALVCVLLAGRSGDGGGLSQPLHCPSVLPSVQPRTHPSQSQPFADLSPEELTAVMSFLTKHLGPGLVDAAQARPSDNCVFSVELQLPAKAAALAHLDRGGPPPVREALAIIFFGGQPKPNVSELVVGPLPHPSYMRDVTVERHGGPLPYYRRPVLDREYQDIEEMIFHRELPQASGLLHHCCFYKHQGQNLLTMTTAPRGLQSGDRATWFGLYYNLSGAGFYPHPIGLELLIDHKALDPALWTIQKVFYQGRYYESLTQLEDQFEAGLVNVVLVPNNGTGGSWSLKSSVPPGPAPPLQFHPQGPRFSVQGSQVSSSLWAFSFGLGAFSGPRIFDIRFQGERVAYEISVQEAIALYGGNSPASMSTCYVDGSFGIGKYSTPLIRGVDCPYLATYVDWHFLLESQAPKTLRDAFCVFEQNQGLPLRRHHSDFYSHYFGGVVGTVLVVRSVSTLLNYDYIWDMVFHPNGAIEVKFHATGYISSAFFFGAGEKFGNRVGAHTLGTVHTHSAHFKVDLDVAGLKNWAWAEDMAFVPTIVPWQPEYQMQRLQVTRKLLETEEEAAFPLGGATPRYLYLASNHSNKWGHRRGYRIQILSFAGKPLPQESPIEKAFTWGRYHLAVTQRKEEEPSSSSIFNQNDPWTPTVNFTDFISNETIAGEDLVAWVTAGFLHIPHAEDIPNTVTAGNSVGFFLRPYNFFDEDPSFHSADSIYFREGQDATACEVNPLACLSQTATCAPEIPAFSHGGFAYRDN
Regarding B1, the Km in data set [1] turned out to be 14.8 µM; in [2], 29.8 µM; in data set [3] it was 27 µM; in [4] it was 12.8 µM; in data set [5], 34.8 µM; in [6] it was 88.8 µM. In addition, the Km in [7] came to 15.4 µM; in [8], 11.3 µM; in data set [9], 15.7 µM; in [10], 11.5 µM.

B2: Amine oxidase [copper-containing] 3 (Homo sapiens), Q16853 (protein)
chain: MNQKTILVLLILAVITIFALVCVLLVGRGGDGGEPSQLPHCPSVSPSAQPWTHPGQSQLFADLSREELTAVMRFLTQRLGPGLVDAAQARPSDNCVFSVELQLPPKAAALAHLDRGSPPPAREALAIVFFGRQPQPNVSELVVGPLPHPSYMRDVTVERHGGPLPYHRRPVLFQEYLDIDQMIFNRELPQASGLLHHCCFYKHRGRNLVTMTTAPRGLQSGDRATWFGLYYNISGAGFFLHHVGLELLVNHKALDPARWTIQKVFYQGRYYDSLAQLEAQFEAGLVNVVLIPDNGTGGSWSLKSPVPPGPAPPLQFYPQGPRFSVQGSRVASSLWTFSFGLGAFSGPRIFDVRFQGERLVYEISLQEALAIYGGNSPAAMTTRYVDGGFGMGKYTTPLTRGVDCPYLATYVDWHFLLESQAPKTIRDAFCVFEQNQGLPLRRHHSDLYSHYFGGLAETVLVVRSMSTLLNYDYVWDTVFHPSGAIEIRFYATGYISSAFLFGATGKYGNQVSEHTLGTVHTHSAHFKVDLDVAGLENWVWAEDMVFVPMAVPWSPEHQLQRLQVTRKLLEMEEQAAFLVGSATPRYLYLASNHSNKWGHPRGYRIQMLSFAGEPLPQNSSMARGFSWERYQLAVTQRKEEEPSSSSVFNQNDPWAPTVDFSDFINNETIAGKDLVAWVTAGFLHIPHAEDIPNTVTVGNGVGFFLRPYNFFDEDPSFYSADSIYFRGDQDAGACEVNPLACLPQAAACAPDLPAFSHGGFSHN
On to B2, for which the Km amounted to 405 µM in data set [11]; 525 µM in data set [12]; 1670 µM in data set [13]; 630 µM in [14]; 3720 µM in data set [15]; 1900 µM in data set [16]. In addition, the Km in [17] came out at 224 µM; in data set [18] it was 280 µM; in data set [19] it was 205 µM; in [20] it was 569 µM.
